Measured values reported in ChEMBL document CHEMBL3758117, “Discovery of indeno[1,2-b]quinoxaline derivatives as potential anticancer agents” (Eur J Med Chem, 2016).
pIC50: −log10 of the molar value. The source made the active and inactive calls. The rule behind the calls is not given here.

Assays:
[1] = Antiproliferative activity against human H1299 cells after 72 hrs by XTT assay; assay type: functional, cell-based; conditions: NCI-H1299, 72 h
In short: (§1)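 Cells kept as monolayers in DMEM with 10% FBS, penicillin, streptomycin and amphotericin at 37°C, 5% CO2. Seeded at 5 x 10³ cells/well and exposed to compound for 72 h in medium with 10% FBS. XTT plus electron-coupling reagent added, 4 h at 37°C, absorbance read at 492 nm. Percent of control growth uses mean absorbance (n = 3). The 50% value is taken from the linear portion of the curve.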

[2] = target: DNA topoisomerase 2-alpha (Homo sapiens) (UniProt P11388); assay: Inhibition of human DNA topoisomerase 2-mediated relaxation of supercoiled pBR322 DNA at 10 uM after 30 mins by ethidium bromide staining based agarose gel electrophoresis
Chain of DNA topoisomerase 2-alpha (Homo sapiens) (P11388 whole entry): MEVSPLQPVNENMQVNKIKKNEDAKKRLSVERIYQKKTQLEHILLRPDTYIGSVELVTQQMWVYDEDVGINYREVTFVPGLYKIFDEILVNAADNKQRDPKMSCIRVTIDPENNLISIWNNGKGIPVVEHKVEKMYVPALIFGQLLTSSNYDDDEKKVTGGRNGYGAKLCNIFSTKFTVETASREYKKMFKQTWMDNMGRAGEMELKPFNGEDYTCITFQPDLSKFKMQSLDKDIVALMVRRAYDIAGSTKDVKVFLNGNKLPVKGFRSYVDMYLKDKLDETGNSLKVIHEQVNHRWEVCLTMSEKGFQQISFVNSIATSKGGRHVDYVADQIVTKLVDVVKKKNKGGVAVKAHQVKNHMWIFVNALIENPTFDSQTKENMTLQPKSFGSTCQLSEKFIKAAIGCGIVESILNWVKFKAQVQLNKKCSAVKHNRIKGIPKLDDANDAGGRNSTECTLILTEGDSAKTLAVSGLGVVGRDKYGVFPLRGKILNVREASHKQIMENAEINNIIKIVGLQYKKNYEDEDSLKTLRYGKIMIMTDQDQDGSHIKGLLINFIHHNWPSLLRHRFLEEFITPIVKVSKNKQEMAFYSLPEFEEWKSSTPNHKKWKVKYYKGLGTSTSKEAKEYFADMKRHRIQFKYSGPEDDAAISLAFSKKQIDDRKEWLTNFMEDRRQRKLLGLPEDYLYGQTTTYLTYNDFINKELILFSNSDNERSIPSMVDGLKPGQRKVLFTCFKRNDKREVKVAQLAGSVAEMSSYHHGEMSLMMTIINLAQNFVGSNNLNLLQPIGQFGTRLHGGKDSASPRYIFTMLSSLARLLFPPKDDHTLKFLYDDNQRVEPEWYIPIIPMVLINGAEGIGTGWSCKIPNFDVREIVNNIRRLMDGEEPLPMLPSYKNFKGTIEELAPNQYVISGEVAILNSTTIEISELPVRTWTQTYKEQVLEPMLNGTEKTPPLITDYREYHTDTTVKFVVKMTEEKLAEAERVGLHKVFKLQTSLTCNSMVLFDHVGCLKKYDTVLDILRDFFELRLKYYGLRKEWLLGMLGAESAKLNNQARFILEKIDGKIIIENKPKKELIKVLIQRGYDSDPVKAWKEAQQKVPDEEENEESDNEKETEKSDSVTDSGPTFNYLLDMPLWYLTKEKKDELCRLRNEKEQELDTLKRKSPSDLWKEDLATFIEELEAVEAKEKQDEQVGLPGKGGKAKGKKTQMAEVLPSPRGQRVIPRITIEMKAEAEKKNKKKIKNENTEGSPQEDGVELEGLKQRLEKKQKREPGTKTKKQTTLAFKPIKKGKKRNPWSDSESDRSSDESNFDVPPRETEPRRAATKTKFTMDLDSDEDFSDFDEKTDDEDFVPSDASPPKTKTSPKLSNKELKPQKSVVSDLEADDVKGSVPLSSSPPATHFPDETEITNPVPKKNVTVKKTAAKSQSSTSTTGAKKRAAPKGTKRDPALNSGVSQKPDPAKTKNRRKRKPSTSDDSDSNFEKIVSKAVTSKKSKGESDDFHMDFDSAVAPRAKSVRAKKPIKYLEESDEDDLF
In short: (§2)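 Human topo I or topo II (2 units) was reacted with 0.2 μg supercoiled pBR322 in 20 μl Tris-HCl pH 7.5 containing KCl, DTT, EDTA, MgCl2 and BSA, with DMSO held at 0.5%, for 30 min at 37°C. The reaction was stopped with SDS. Samples were run on 1% agarose in Tris-acetate/EDTA at 1.5 V/cm for 2-3 h and stained with ethidium bromide. Relaxation was quantified by densitometry of the supercoiled band area.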

[3] = target: DNA topoisomerase 2-alpha (Homo sapiens) (UniProt P11388); assay: Inhibition of human DNA topoisomerase 2-mediated relaxation of supercoiled pBR322 DNA at 100 uM after 30 mins by ethidium bromide staining based agarose gel electrophoresis; in short: as §2
MRC5 [4] = assay: Selectivity index, ratio of IC50 for human MRC5 cells to IC50 for human PC3 cells; assay type: functional
MRC5 [5] = assay: Selectivity index, ratio of IC50 for human MRC5 cells to IC50 for human MDA-MB-231 cells; assay type: functional
[6] = target: T1, DNA topoisomerase 1 (Homo sapiens) (UniProt P11387); assay: Inhibition of human DNA topoisomerase 1-mediated relaxation of supercoiled pBR322 DNA at 10 uM after 30 mins by ethidium bromide staining based agarose gel electrophoresis; in short: as §2
T1 sequence (whole entry): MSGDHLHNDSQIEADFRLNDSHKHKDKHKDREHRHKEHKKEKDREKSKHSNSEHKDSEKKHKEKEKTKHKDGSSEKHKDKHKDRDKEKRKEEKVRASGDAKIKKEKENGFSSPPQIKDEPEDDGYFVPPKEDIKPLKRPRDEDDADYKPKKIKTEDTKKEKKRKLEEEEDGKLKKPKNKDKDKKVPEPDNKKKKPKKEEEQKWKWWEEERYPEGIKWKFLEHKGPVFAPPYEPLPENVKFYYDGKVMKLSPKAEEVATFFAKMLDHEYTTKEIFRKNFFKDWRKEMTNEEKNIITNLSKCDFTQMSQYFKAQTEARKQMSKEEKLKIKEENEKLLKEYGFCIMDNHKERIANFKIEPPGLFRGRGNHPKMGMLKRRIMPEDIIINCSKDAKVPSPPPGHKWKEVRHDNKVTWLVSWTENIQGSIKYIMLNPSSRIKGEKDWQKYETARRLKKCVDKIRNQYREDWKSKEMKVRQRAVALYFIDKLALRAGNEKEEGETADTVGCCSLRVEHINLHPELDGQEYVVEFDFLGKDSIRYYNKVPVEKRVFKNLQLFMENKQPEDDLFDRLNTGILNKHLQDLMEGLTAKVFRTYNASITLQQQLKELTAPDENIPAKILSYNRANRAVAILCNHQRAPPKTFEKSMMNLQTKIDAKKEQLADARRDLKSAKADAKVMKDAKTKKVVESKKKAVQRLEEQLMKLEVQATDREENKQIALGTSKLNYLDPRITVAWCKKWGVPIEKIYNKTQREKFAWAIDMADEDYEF

MRC5 [7] = assay: Antiproliferative activity against human MRC5 cells after 72 hrs by XTT assay; assay type: cell-based; conditions: MRC5, 72 h; in short: as §1
[8] = Antiproliferative activity against human PC3 cells after 72 hrs by XTT assay; assay type: functional, cell-based; conditions: PC-3, 72 h; in short: as §1
Escherichia coli = assay: Binding affinity to Escherichia coli negative supercoiled pBR322 DNA at 10 uM after 12 hrs by ethidium bromide staining based agarose gel electrophoresis
In short: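 Negatively supercoiled pBR322 (400 ng) in TE buffer pH 8.0 was incubated with compound at 10 μM for 12 h at room temperature. Loading buffer with sarkosyl was added. Samples were run on 1% agarose at 6 V/cm for 2.5 h in TAE pH 8.5, stained with ethidium bromide and photographed under UV.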

Huh-7 = assay: Selectivity index, ratio of IC50 for human MRC5 cells to IC50 for human HuH7 cells; assay type: functional
[9] = target: T1, DNA topoisomerase 1 (Homo sapiens); assay: Inhibition of human DNA topoisomerase 1-mediated relaxation of supercoiled pBR322 DNA at 100 uM after 30 mins by ethidium bromide staining based agarose gel electrophoresis; in short: as §2
[10] = Selectivity index, ratio of IC50 for human MRC5 cells to IC50 for human H1299 cells; assay type: functional
[11] = Antiproliferative activity against human HuH7 cells after 72 hrs by XTT assay; assay type: functional, cell-based; conditions: Huh-7, 72 h; in short: as §1
MDA-MB-231 = assay: Antiproliferative activity against human MDA-MB-231 cells after 72 hrs by XTT assay; assay type: functional, cell-based; conditions: MDA-MB-231, 72 h; in short: as §1

Row | SMILES | pIC50 [1] | topoisomerase 2 inhibition (active/not active) [2] | inhibition call (active/not active) [3] | Ratio IC50 (MRC5 [4]) | Ratio IC50 (MRC5 [5]) | inhibition [6] | pIC50 (MRC5 [7]) | pIC50 [8] | Activity (Escherichia coli) | Ratio IC50 (Huh-7) | topoisomerase 1 inhibition (active/inactive) [9] | Ratio IC50 [10] | pIC50 [11] | pIC50 (MDA-MB-231)
1 | Cc1cccc2nc3c(nc12)-c1ccccc1/C3=N\OCCCN(C)C.Cl | 5.14 | inactive | Active | 1.12 | 1.13 | Active | 5.10 | 5.15 | inactive | 1.34 | Active | 1.08 | 5.23 | 5.16
2 | CC[C@@]1(O)C(=O)OCc2c1cc1n(c2=O)Cc2cc3c(CN(C)C)c(O)ccc3nc2-1 [TOPOTECAN] | – | – | – | 0.45 | >42.5 | – | 5.37 | 5.03 | – | 0.49 | – | 0.71 | – | > 7.00
3 | CN(C)Cc1cccc2nc3c(nc12)-c1ccccc1C3=O | < 5.00 | – | inactive | – | – | inactive | 4.11 | < 5.00 | inactive | – | Active | – | < 5.00 | < 5.00
4 | COc1ccc2c(c1)/C(=N\OCCN1CCCC1)c1c-2c(O)nc2ccccc12 | – | Active | Active | – | – | Active | – | – | – | – | Active | – | – | –
5 | O=C1c2ccccc2-c2nc3c(CN4CCCCC4)cccc3nc21 | < 5.00 | – | inactive | – | – | inactive | 4.59 | < 5.00 | inactive | – | Active | – | < 5.00 | < 5.00
6 | O/N=C1\c2ccccc2-c2nc3ccccc3nc21 | < 5.00 | – | inactive | – | – | – | 4.29 | < 5.00 | inactive | – | inactive | – | < 5.00 | < 5.00
7 | Cc1cccc2nc3c(nc12)-c1ccccc1C3=O | < 5.00 | – | – | – | – | – | 4.06 | < 5.00 | inactive | – | – | – | < 5.00 | < 5.00
8 | O/N=C\c1cccc2nc3c(nc12)-c1ccccc1/C3=N/O | 5.09 | – | inactive | 0.69 | 0.61 | – | 5.18 | 5.02 | inactive | 0.76 | inactive | 0.8 | 5.06 | 4.97
9 | O=C1c2ccccc2-c2nc3ccccc3nc21 | < 5.00 | – | – | – | – | – | 4.07 | < 5.00 | inactive | – | – | – | < 5.00 | < 5.00
10 | O=C1c2ccccc2-c2nc3c(C(=O)O)cccc3nc21 | < 5.00 | – | – | – | – | – | 4.15 | < 5.00 | inactive | – | – | – | < 5.00 | < 5.00
11 | O=Cc1cccc2nc3c(nc12)-c1ccccc1C3=O | < 5.00 | – | inactive | – | – | – | 4.10 | < 5.00 | inactive | – | inactive | – | < 5.00 | < 5.00
12 | O=C1c2ccccc2-c2nc3c(C(=O)NCCN4CCOCC4)cccc3nc21 | < 5.00 | – | inactive | – | – | – | 4.05 | < 5.00 | inactive | – | inactive | – | < 5.00 | < 5.00
13 | O=C1c2ccccc2-c2nc3c(CN4CCCC4)cccc3nc21 | < 5.00 | – | inactive | – | – | inactive | 5.01 | < 5.00 | inactive | 1.4 | Active | – | 5.16 | < 5.00
14 | CN(C)CCCO/N=C1\c2ccccc2-c2nc3c(C(=O)O)cccc3nc21 | < 5.00 | – | inactive | – | – | – | 4.82 | < 5.00 | inactive | – | inactive | – | < 5.00 | < 5.00
15 | O=C1c2ccccc2-c2nc3c(CN4CCOCC4)cccc3nc21 | < 5.00 | – | inactive | – | – | – | 4.02 | < 5.00 | inactive | – | inactive | – | < 5.00 | < 5.00
16 | O=C1c2ccccc2-c2nc3c(CN4CCC(N5CCCCC5)CC4)cccc3nc21 | < 5.00 | – | inactive | – | – | – | 4.05 | < 5.00 | inactive | – | inactive | – | < 5.00 | < 5.00
